Screening data as filed in PubChem BioAssay.
mHtt clearance: mutant huntingtin protein clearance. 47,000 compounds, 0.42% hits. HeLa Exon1htt(103Q)mCFP, aggregate imaging; zero = plate's median compound well. inhibition, % at 1.5 µM. AID 853;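 active = inhibition of aggregate fluorescence above about 70%, also judged a hit by eye on the cell image, limit read from the data, passing the limit was not always enough; inconclusive = no rule stated for this call; inactive = not judged a hit on image review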;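 also: cells exposed to compound for three days before fixation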
M1 ag: activates the M1 muscarinic receptor; CHO-M1 cells, Fluo-4 calcium fluorescence, agonist mode; stronger effect = higher value; B-score at 10 µM; 64,000 compounds, 3% hits;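 active = fluorescence rise, raw or as B-score row- and column-corrected plate score, outside the 99.7% band of its plate's samples, either direction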
AP complement: orthogonal test for alternative complement pathway inhibitors; Human serum alternative complement pathway, LPS-coated ELISA, C3 deposition; tested in compound mixtures; 62,000 compounds, 0.08% hits; inhibition, % at 5 µM;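 active = inhibition above 30% in each of the two pooled mixtures holding the compound, so the lower value exceeds 30%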;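 also: 0% = serum in Mg-EGTA without compound and 100% = EDTA serum blank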
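Medium: diluted human serum in Mg2+-EGTA GVB++. Assay system: human serum complement alternative pathway, C3 deposition onto LPS. Also added: Plate-bound LPS. Technique: Anti-C3 ELISA, OD 450 nm. Measure: percent inhibition. Incubation: 1 h at 37 °C. Dosing: 5 µM each compound, pools of ten, 50 µM per pool.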
M1 antagonist: M1 muscarinic receptor (rat) antagonism; P08482; CHO-M1 cells, Fluo-4 calcium, ACh EC80 antagonist mode; stronger effect = lower value; B-score at 10 µM; 64,000 compounds, 3.4% hits; AID 628;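 active = calcium fluorescence response, raw or row-and-column corrected B-score, differing from the plate sample mean either way at a set confidence level, mostly lower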
D1 mod: allosterically modulates the human D1 dopamine receptor; B-score at 10 µM; HEK293 D1, CRE-luciferase, dopamine EC30 potentiation; actives deviate in either direction; P21728; AID 641; 58,000 compounds, 5.9% hits;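 active = luminescence count or its row- and column-corrected plate score outside the 99.7% band of the plate's sample wells, on either side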
Target sequence (P21728 whole entry, looked up): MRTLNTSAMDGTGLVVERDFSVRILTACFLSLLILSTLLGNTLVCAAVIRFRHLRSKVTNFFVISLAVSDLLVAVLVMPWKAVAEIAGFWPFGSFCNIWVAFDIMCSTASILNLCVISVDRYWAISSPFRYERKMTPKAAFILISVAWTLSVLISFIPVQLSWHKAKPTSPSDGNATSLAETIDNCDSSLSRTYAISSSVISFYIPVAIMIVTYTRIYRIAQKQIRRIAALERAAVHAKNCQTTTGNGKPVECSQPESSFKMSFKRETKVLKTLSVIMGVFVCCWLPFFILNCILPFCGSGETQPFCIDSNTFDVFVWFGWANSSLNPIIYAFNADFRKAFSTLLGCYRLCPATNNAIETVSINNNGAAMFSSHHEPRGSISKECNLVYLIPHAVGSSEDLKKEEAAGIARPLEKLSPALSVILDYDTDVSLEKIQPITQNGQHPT
D1 mod confirm: D1 receptor (human) allosteric modulation, confirmed. shares compounds with D1 mod. HEK293 D1 CRE-luciferase, dopamine EC30 potentiation; stronger effect = higher value. luminescence at 10 µM. 2,200 compounds, 88% hits;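 active = luminescence in either of two replicates above the same-plate mean plus 3 SD of the low-dose dopamine control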
D1 no dopamine: activates D1 CRE-luciferase signal without dopamine present; shares compounds with D1 mod; HEK293 D1 CRE-luciferase, luminescence, no dopamine; stronger effect = higher value; luminescence at 10 µM; 1,900 compounds, 0.8% hits; AID 646; in the data active = luminescence above about 3900
Isoprot counter: counter-screen for D1 modulators: isoproterenol response in HEK293 cells. shares compounds with D1 mod. HEK293 D1 CRE-luciferase, isoproterenol EC30 counter-screen. 2,200 compounds, 63% hits. calls only at 10 µM;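 active = luminescence in either replicate above plate mean of wells with a partly effective reference agonist dose plus 3 SD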;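 also: isoproterenol raises cAMP through native beta-adrenoceptor Gs so signal bypasses D1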
* hit, by the source's call; i = inactive; ? = inconclusive; · = not tested or not shown; + = active, no number. This is a sample that favours compounds with a hit; in the whole collection about 9% have one here.

SMILES	mHtt clearance	M1 ag	AP complement	M1 antagonist	D1 mod	D1 mod confirm	D1 no dopamine	Isoprot counter
COCCNC(=O)CSc1nc(-c2ccc(OC)c(OC)c2)cc(C(F)(F)F)n1	32	-0.88	-6	0.2	9.3*	12172*	1680	+
CCOC(=O)c1[nH]c2ccc(OC)cc2c1NC(=O)CN1CCSCC1	-8	-0.038	-7	0.37	2.3*	6220*	1352	+
CCS(=O)(=O)c1nc2ccccc2n1Cc1ccccc1Cl	·	-0.22	14	-0.48	16*	16608*	1152	+
O=C(/C=C/c1ccccc1)NC(NC(=S)Nc1cc(Cl)ccc1Cl)C(Cl)(Cl)Cl (centres undefined)	26	·	·	·	·	·	·	·
CCCCSc1nnc2nc(C)cc(C)n12	21	1.1	0	0.52	-0.13	·	·	·
CCCCCn1c(CCCNC(=O)CC)nc2ccccc21	·	-0.0079	20	1	-0.44	·	·	·
COc1ccccc1C(=O)Nc1c(C)n(C)n(-c2ccccc2)c1=O	26	0.29	6	-0.033	-1.1	·	·	·
COc1ccc(-c2nn3c(-c4ccc(F)cc4)nnc3s2)cc1	46	-0.21	-2	-2.4	0.99	·	·	·
CCOc1ccc2cc(C#N)c(SCC(=O)N3CCC(C)CC3)nc2c1	-1	0.42	9	0.00084	7.2*	6372*	1652	+
O=C(CN1CCCCC1)N1c2ccccc2CCc2ccccc21	18	·	·	·	·	·	·	·
O=C(O)/C(=C\c1ccco1)NC(=O)c1cccc2ccccc12	18	·	·	·	·	·	·	·
Cc1cc(Br)ccc1NC(=O)CNC(=O)CN(C)Cc1nc2ccccc2c(=O)[nH]1	-18	-0.19	20	0.025	-0.74	·	·	·
CCCCc1[nH]nc2c1C1(C(=O)N(CC)c3ccccc31)C(C#N)=C(N)O2 (centres undefined)	21	0.26	-11	-0.047	16*	13864*	1676	+
COc1ccccc1-c1nnc2n1N=C(C(C)(C)C)CS2	·	-1.1	1	-0.045	4*	10640*	1636	i
CCOC(=O)c1c(CN(CC)CC)oc2ccc(OC)cc12	-25	·	·	·	·	·	·	·
COc1ccc2c(C)c(C(=O)NCC(C)O)oc2c1OC (centres undefined)	·	0.37	-1	-0.037	7.5*	11688*	1436	+
COc1ccc2cc3c(N)nn(C(=O)Cc4ccccc4OC)c3nc2c1	·	1.6	6	0.12	2.6*	8828*	1504	i
CCOC(=O)C1CCN(C2CC(=O)N(c3ccc(OCC)cc3)C2=O)CC1 (centres undefined)	-57	-0.51	21	-0.55	-0.14	·	·	·
COc1cc2c(cc1OC)CN(C(=O)CCCN1C(=O)c3ccccc3C1=O)CC2	16	0.12	0	-0.39	5*	7424*	1616	+
O=C(CCn1cccc1)NCc1ccc(Cl)cc1	·	0.64	12	0.073	-0.47	·	·	·
O=C(O)C1CC=CCC1C(=O)Nc1ccccc1Cl (centres undefined)	·	-0.16	3	0.62	0.13	·	·	·
COc1nc(N(C#N)CC(N)=O)nc(N2CCCC2)n1	-2	-0.55	8	0.096	8.4*	20228*	1780	+
CN(Cc1cccs1)C(=O)COc1ccc(-c2nnco2)cc1	·	-0.32	15	-0.11	-0.34	·	·	·
CN1C(=O)C(O)(C2COC(C)(C)CC2=O)c2cc(Br)ccc21 (centres undefined)	2	0.14	2	-0.49	-0.2	·	·	·
Cc1ccc(CC(=O)N2CCC(c3nc4c(nnn4Cc4ccccc4)c(=O)[nH]3)CC2)cc1	·	0.25	13	0.82	4.9*	7652	1488	i
SMILES	mHtt clearance	M1 ag	AP complement	M1 antagonist	D1 mod	D1 mod confirm	D1 no dopamine	Isoprot counter
CC(=O)Nc1ccc(Nc2nc(C)nc3c2oc2ccccc23)cc1	18	·	9	·	·	·	·	·
O=C(O)c1[nH]c2ccc(Cl)cc2c1CC(=O)N1CCN(c2ccccc2)CC1	-15	0.013	5	0.45	3.1*	5332	1412	i
O=C(CSc1nc(-c2ccccc2)cs1)NC(=O)NCc1ccco1	-63	0.029	10	0.3	-0.35	·	·	·
Cn1c(=O)c2[nH]cnc2n(-c2ccccc2)c1=O	·	1.2	8	0.62	7.3*	23812*	1516	+
Cc1c2c(nc3c(C(=O)NC4CCCCC4C)cnn13)CCCC2 (centres undefined)	1	0.18	4	0.27	8.2*	10904*	·	+
CN(C)S(=O)(=O)NCc1ccc2c(c1)OCO2	19	0.025	14	0.049	0.31	·	·	·
COc1ccc(C(=O)N2CCC(N3CCN(c4ccccc4)CC3)CC2)cc1OC	·	-0.3	·	-1.2	·	·	·	·
CCCCn1c(NC(=O)CC)c(C#N)c2nc3ccccc3nc21	-52	-1.2	2	0.28	7.2*	14868*	1560	+
CCCCCCn1c(SCC(=O)OC)nc2c1c(=O)[nH]c(=O)n2C	·	-0.51	11	-0.087	4.7*	5408	1472	+
CCOc1ccc2nc(SCC#N)c(C#N)cc2c1	-31	0.61	-7	-0.23	-0.0021	·	·	·
CC1(C)NC(C)(C)C(O)(C(N)=O)C1=O (centres undefined)	·	0.11	5	0.51	-1.1	·	·	·
Cc1cc(C)n2nc(NCc3cccc(Br)c3)nc2n1	29	-0.059	-2	-0.28	·	·	·	·
CC(C)(C)Nc1nc(NC(C)(C)C)nc(-n2ccnc2)n1	·	1.1	9	-0.28	5.7*	17956*	2972	+
COc1cc2c(cc1OC)CN(C(=O)CSc1nc(C)cc(C)c1C#N)CC2	-45	·	·	·	·	·	·	·
Cc1ccc(NC(=O)NCc2ccc3c(c2)OCO3)cc1	27	·	·	·	·	·	·	·
COc1ccc(NC2=NCCC(=O)N2Cc2cccs2)cc1	-62	-0.067	8	0.064	0.26	·	·	·
CCC(=O)n1nc(-c2ccco2)nc1N	14	-0.2	16	1	15*	6080*	1652	i
Nc1nnnn1/N=C/c1cccc(OCc2ccccc2Cl)c1	-59	·	·	·	·	·	·	·
CC(C)Nc1nc(NC(C)C)nc(Oc2ccc(/C=N/O)cc2)n1	-34	-0.0024	19	-0.39	5.3*	6456*	·	i
CCOC(=O)c1nn(-c2ccccc2C)c(=O)c(C#N)c1C	·	0.61	11	-0.0077	3.1*	9504*	·	i
CC(NS(=O)(=O)c1ccccc1)C(=O)NCc1ccco1 (centres undefined)	59	·	·	·	·	·	·	·
CC(C)(C)n1nnnc1CN1C2CCC1CC(NC(=O)Nc1ccccc1)C2 (centres undefined)	-17	0.019	4	1.4	4.8*	5228	·	i
O=C(Nc1ccc(Cl)cc1C(=O)NCc1cccnc1)c1ccco1	23	1.3	11	0.074	10*	16768*	1484	+
CCOC(=O)CCSc1nc(C)c2ccccc2n1	28	-0.012	8	-1.5	1.9*	6200*	1668	i
